Data from ChEMBL document CHEMBL1821587, “Synthesis, antibacterial activities and molecular docking studies of Schiff bases derived from N-(2/4-benzaldehyde-amino) phenyl-N'-phenyl-thiourea” (Bioorg Med Chem, 2011).
Values after ≈ are worked out from the molar mass of the structure shown.

What was measured:
[1] = tested on: Escherichia coli; assay: Antibacterial activity against Escherichia coli ATCC 35218 after 24 hrs by MTT assay; type: functional; settings: ATCC 35218, 24 h
Outline: (§1)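 MICs by broth microdilution in Mueller-Hinton medium. Compounds were taken from a 100 μg/mL DMSO stock into sterile medium and serially diluted. Inoculum about 10⁵ cfu/mL, incubated 37 °C for 24 h, and MIC read visually. MTT (2 mg/mL in PBS pH 7.4) was then added for 4–5 h at room temperature, dye extracted with acidified isopropanol for 12 h, OD read at 550 nm.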

[2] = tested on: Pseudomonas aeruginosa; assay: Antibacterial activity against Pseudomonas aeruginosa ATCC 13525 after 24 hrs by MTT assay; type: functional; settings: ATCC 13525, 24 h; outline: as §1
[3] = tested on: Bacillus subtilis; assay: Antibacterial activity against Bacillus subtilis ATCC 6633 after 24 hrs by MTT assay; type: functional; settings: ATCC 6633, 24 h; outline: as §1
[4] = tested on: Staphylococcus aureus; assay: Antibacterial activity against Staphylococcus aureus ATCC 6538 after 24 hrs by MTT assay; type: functional; settings: ATCC 6538, 24 h; outline: as §1
[5] = Inhibition of Escherichia coli N-terminal His-tagged FabH expressed in Escherichia coli BL21(DE3) using [3H]-acetyl-CoA after 25 mins by liquid scintillation counting
Outline: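 His-tagged E. coli FabH was expressed with IPTG induction, purified on Ni-NTA and stored in Tris pH 7.6 with DTT and glycerol. Assay in 20 mM sodium phosphate pH 7.0 with 0.5 mM DTT, 0.25 mM MgCl₂, […] ACPS-converted holo-ACP and 1 nM FabH. Started with 25 μM acetyl-CoA plus [³H]acetyl-CoA, run 25 min, stopped with TCA; pellet counted by scintillation. Inhibitors added in DMSO (final ≤2%) for IC50.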

[6] = Toxicity in RBC assessed as hemolysis; type: cell-based; settings: erythrocyte

Structure (SMILES)	MIC [1] [µg/mL]	MIC [2] [µg/mL]	MIC [3] [µg/mL]	MIC [4] [µg/mL]	IC50 [5] [µM]	MHC [6] [µg/mL]
Oc1ccccc1/C=N/c1ccccc1NC(=S)Nc1ccccc1	> 100	> 100	> 100	> 100		
Oc1c(Br)cc(Br)cc1/C=N/c1ccccc1NC(=S)Nc1ccccc1	> 100	> 100	> 100	> 100		
Oc1ccc(Cl)cc1/C=N/c1ccccc1NC(=S)Nc1ccccc1	3.13 (≈ 8.2 µM)	3.13 (≈ 8.2 µM)	12.5 (≈ 32.7 µM)	6.25 (≈ 16.4 µM)	9.5	> 10000
Oc1ccc(Br)cc1/C=N/c1ccccc1NC(=S)Nc1ccccc1	> 100	> 100	> 100	> 100		
S=C(Nc1ccccc1)Nc1ccccc1/N=C/c1ccc(Cl)cc1	> 100	> 100	> 100	> 100		
S=C(Nc1ccccc1)Nc1ccccc1/N=C/c1ccc(Br)cc1	> 100	> 100	50 (≈ 122 µM)	> 100		
COc1ccc(/C=N/c2ccccc2NC(=S)Nc2ccccc2)cc1	> 100	> 100	> 100	> 100		
Oc1ccccc1/C=N/c1ccc(NC(=S)Nc2ccccc2)cc1	12.5 (≈ 36 µM)	6.25 (≈ 18 µM)	25 (≈ 72 µM)	6.25 (≈ 18 µM)	28.7	> 10000
Oc1c(Br)cc(Br)cc1/C=N/c1ccc(NC(=S)Nc2ccccc2)cc1	> 100	> 100	> 100	> 100		
Oc1ccc(Cl)cc1/C=N/c1ccc(NC(=S)Nc2ccccc2)cc1	6.25 (≈ 16.4 µM)	6.25 (≈ 16.4 µM)	12.5 (≈ 32.7 µM)	12.5 (≈ 32.7 µM)	12.8	> 10000
Oc1ccc(Br)cc1/C=N/c1ccc(NC(=S)Nc2ccccc2)cc1	25 (≈ 58.6 µM)	25 (≈ 58.6 µM)	50 (≈ 117 µM)	50 (≈ 117 µM)	39	> 10000
Fc1ccccc1/C=N/c1ccc(NC(=S)Nc2ccccc2)cc1	> 100	> 100	> 100	> 100		
O=[N+]([O-])c1ccccc1/C=N/c1ccc(NC(=S)Nc2ccccc2)cc1	> 100	> 100	50 (≈ 133 µM)	25 (≈ 66.4 µM)		
S=C(Nc1ccccc1)Nc1ccc(/N=C/c2ccc(Cl)cc2Cl)cc1	12.5 (≈ 31.2 µM)	25 (≈ 62.4 µM)	12.5 (≈ 31.2 µM)	12.5 (≈ 31.2 µM)	30.4	> 10000
S=C(Nc1ccccc1)Nc1ccc(/N=C/c2cccc(Br)c2)cc1	> 100	> 100	> 100	> 100		
COc1cccc(/C=N/c2ccc(NC(=S)Nc3ccccc3)cc2)c1	50 (≈ 138 µM)	25 (≈ 69.2 µM)	25 (≈ 69.2 µM)	50 (≈ 138 µM)	48.1	> 10000
Fc1ccc(/C=N/c2ccc(NC(=S)Nc3ccccc3)cc2)cc1	50 (≈ 143 µM)	50 (≈ 143 µM)	50 (≈ 143 µM)	25 (≈ 71.5 µM)		
S=C(Nc1ccccc1)Nc1ccc(/N=C/c2ccc(Cl)cc2)cc1	6.25 (≈ 17.1 µM)	3.13 (≈ 8.55 µM)	12.5 (≈ 34.2 µM)	6.25 (≈ 17.1 µM)	15.6	> 10000
S=C(Nc1ccccc1)Nc1ccc(/N=C/c2ccc(Br)cc2)cc1	25 (≈ 60.9 µM)	25 (≈ 60.9 µM)	50 (≈ 122 µM)	50 (≈ 122 µM)	40.8	> 10000
O=[N+]([O-])c1ccc(/C=N/c2ccc(NC(=S)Nc3ccccc3)cc2)cc1	25 (≈ 66.4 µM)	50 (≈ 133 µM)	50 (≈ 133 µM)	50 (≈ 133 µM)		
Cc1ccc(/C=N/c2ccc(NC(=S)Nc3ccccc3)cc2)cc1	12.5 (≈ 36.2 µM)	25 (≈ 72.4 µM)	25 (≈ 72.4 µM)	25 (≈ 72.4 µM)	25.9	> 10000
S=C(Nc1ccccc1)Nc1ccc(/N=C/c2ccc(OCc3ccccc3)cc2)cc1	1.56 (≈ 3.57 µM)	3.13 (≈ 7.15 µM)	6.25 (≈ 14.3 µM)	3.13 (≈ 7.15 µM)	4.3	> 10000
NC[C@H]1O[C@H](O[C@H]2[C@H](O)[C@@H](O[C@H]3O[C@H](CO)[C@@H](O)[C@H](N)[C@H]3O)[C@H](N)C[C@@H]2N)[C@H](N)[C@@H](O)[C@@H]1O [BEKANAMYCIN]	1.56 (≈ 3.23 µM)	3.13 (≈ 6.47 µM)	0.39 (≈ 0.807 µM)	3.13 (≈ 6.47 µM)		
CC1(C)S[C@@H]2[C@H](NC(=O)Cc3ccccc3)C(=O)N2[C@H]1C(=O)O [PENICILLIN G]	3.13 (≈ 9.36 µM)	6.25 (≈ 18.7 µM)	1.56 (≈ 4.67 µM)	6.25 (≈ 18.7 µM)		
